For orientation: IC50 means the concentration at which inhibition is half-maximal. By EC50 is commonly meant the concentration that produces a half-maximal response. Read a high EC50 as lower potency in that assay.

The text below walks through data of ChEMBL document CHEMBL1143602, “Evaluation of 8-arylsulfanyl, 8-arylsulfoxyl, and 8-arylsulfonyl adenine derivatives as inhibitors of the heat shock protein 90” (J Med Chem, 2005).

One test has as its system SK-BR-3. Put plainly: Inhibitory concentration against SKBr3 cell line. The test is classed as functional, cell-based. As to conditions: Homo sapiens. Put shortly: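 Sulforhodamine B growth assay in SKBr3 cells grown in DME:F12 with 10% FBS at 37 °C, 5% CO2, attached overnight. Drug or DMSO was added in triplicate and serially diluted 1:1. Cells were grown 72 h, fixed with TCA and stained with 0.4% SRB.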

Another test concerns the target Heat shock protein HSP90 (Homo sapiens, UniProt P07900+P08238). In words: Inhibition of Hsp90 protein as degradation of HER2 kinase in SKBr3 cells. The test is classed as functional, cell-based.
The target of test [1] is Heat shock protein HSP 90-alpha (Mus musculus, UniProt P07901). In words: Displacement of 5 nM GM-BODIPY from mouse heat shock protein HSP90-alpha.
Test [2] addresses T1, Heat shock protein HSP 90-alpha (Homo sapiens, UniProt P07900). Put plainly: Effective concentration of compound against heat shock protein HSP90 determined in normal lung cells.
The target of test [3] is T1, Heat shock protein HSP 90-alpha. Put plainly: Effective concentration of compound against heat shock protein HSP90 determined in normal heart cells.
For test [4] the target is unchanged. In words: Effective concentration of compound against heat shock protein HSP90 determined in normal brain cells.
Test [5] has as its system RPTEC. In words: Inhibitory concentration of compound against human renal proximal tubular epithelial cells (RPTEC) was determined. The test is classed as functional, cell-based. Put shortly: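 Pre-seeded normal human renal proximal tubular epithelial cells were equilibrated 3 h at 37 °C, 5% CO2, then given fresh medium. Cells were treated with drug or DMSO for 72 h.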

In test [6] the test system is RPTEC. Put plainly: Selective inhibition for renal proximal tubular epithelial cells (RPTEC) to that of SKBr3 cells. The test is classed as functional, Homo sapiens.
Test [7] concerns the target T1, Heat shock protein HSP 90-alpha. In words: Effective concentration against heat shock protein HSP90-alpha in SKBr3 cells. It is filed as functional, cell-based.
For test [8] the target is unchanged. Put plainly: Effective concentration against heat shock protein HSP90-alpha in MDA-MB-468 cells. It is filed as functional, cell-based.

Several values for one entry are separate records, joined by “and”; a condition that tells them apart may be missing. Equal entries are not always repeated.

For `C#CCCCn1c(Sc2cc3c(cc2Br)OCO3)nc2c(N)ncnc21`, the IC50 in the test with SK-BR-3 stood at 200 nM; on Heat shock protein HSP90, 0.3 µM; in the test with RPTEC [5], 4.1 µM. Also, the EC50 in [1] came to 30 nM; in test [2], 14.7 µM; in test [3], 65.3 µM; in [4] it was 40.2 µM; in [7], 20 nM. Also, the Selectivity in the test with RPTEC [6] came out at 20.5.
For `C#CCCCn1c(Sc2cc(OC)ccc2I)nc2c(N)ncnc21`, the IC50 in the test on SK-BR-3 turned out to be 570 nM; in the test on RPTEC [5], 3.3 µM. Also, the EC50 in test [1] is 50 nM; in test [2] it was 29.7 µM; in test [3] it was 26.7 µM; in test [4] it was 30.5 µM; in test [7], 30 nM.
Regarding `C#CCCCn1c(Sc2cc(OC)ccc2OC)nc2c(N)ncnc21`, the IC50 with SK-BR-3 is 1900 nM; against Heat shock protein HSP90 it was 3.2 µM; in the test on RPTEC [5], 31.4 µM. Also, the EC50 in test [1] is 190 nM; in test [2] it was greater than 75 µM; in test [3] it was 66.3 µM; in [4], 30.5 µM; in test [7] it was 160 nM. For the same compound, the Selectivity with RPTEC [6] was 16.5.
`C#CCCCn1c(Sc2cc(OC)ccc2Br)nc2c(N)ncnc21`: the values for the half-maximal inhibitory concentration (IC50) in the test on SK-BR-3, at Heat shock protein HSP90 and with RPTEC [5] were 1100 nM, 1.45 µM and 8.1 µM, respectively. The 50% effective concentration (EC50) in test [1] was found to be 70 nM; in [2], 27.6 µM; in [3], 29.5 µM; in test [4], 14.4 µM; in [7], 130 nM. In addition, in the test with RPTEC [6], the Selectivity is 7.4.
As to `COc1cc(Cc2nc3c(N)ncnc3n2CCOC(C)C)cc(OC)c1OC`, the results for the concentration for half-maximal inhibition (IC50) with SK-BR-3, against Heat shock protein HSP90 and in the test with RPTEC [5] were 71100 nM, 28.7 µM and greater than 200 µM, respectively. In addition, the EC50 was 5800 nM in test [8]; 5100 nM and 3600 nM in [7]. This compound yielded a Selectivity in the test with RPTEC [6] greater than 100.
In the case of `C#CCCCn1c(Sc2cc(OC)c(OC)c(OC)c2)nc2c(N)nc(F)nc21`, the half-maximal inhibitory concentration (IC50) was 18200 nM in the test with SK-BR-3 and 20.9 µM at Heat shock protein HSP90. Also, the EC50 in test [8] was 2200 nM; in [1] it was 1500 nM; in test [7], 2000 nM.
In the case of `C#CCCCn1c(Sc2cc(OC)c(OC)c(OC)c2)nc2c(N)ncnc21`, the IC50 is 27200 nM in the test on SK-BR-3, 22.3 µM against Heat shock protein HSP90 and 120 µM with RPTEC [5]. In addition, the half-maximal effective concentration (EC50) in [8] worked out at 2800 nM; in test [1] it was 1500 nM; in [7] it was 4200 nM. The compound further came in with a Selectivity in the test with RPTEC [6] of 4.4.
